How the values were obtained:
[1] = tested on: N-terminal peptide of GPIHBP1; assay: SPR binding to immobilized N-terminal peptide of GPIHBP1; design: species or system human; conditions: even at concentrations of 1 μM, 25 °C, 20 mM HEPES pH 7.4, 0.15 M NaCl
Procedure, shortened: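 Biacore SPR with 578 RU of biotinylated N-terminal GPIHBP1 peptide captured on the sensor (148.5 fmol/mm2). Analytes were tenfold-diluted pooled nonfasting human plasma, tenfold-diluted lipoprotein-deficient plasma (± 20, 40 or 80 nM purified bovine LPL) or isolated heparin-binding proteins (antithrombin III, protamine, FGF-2). Flow was 20 µl/min at 25 °C in 20 mM HEPES pH 7.4, 0.15 M NaCl.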

LPL = target: T1, LPL (Bos taurus, UniProt P11151); type: binding, bovine; conditions: fluorescence anisotropy, 10 IU/ml heparin in phosphate buffer
T1 sequence (P11151 29-478): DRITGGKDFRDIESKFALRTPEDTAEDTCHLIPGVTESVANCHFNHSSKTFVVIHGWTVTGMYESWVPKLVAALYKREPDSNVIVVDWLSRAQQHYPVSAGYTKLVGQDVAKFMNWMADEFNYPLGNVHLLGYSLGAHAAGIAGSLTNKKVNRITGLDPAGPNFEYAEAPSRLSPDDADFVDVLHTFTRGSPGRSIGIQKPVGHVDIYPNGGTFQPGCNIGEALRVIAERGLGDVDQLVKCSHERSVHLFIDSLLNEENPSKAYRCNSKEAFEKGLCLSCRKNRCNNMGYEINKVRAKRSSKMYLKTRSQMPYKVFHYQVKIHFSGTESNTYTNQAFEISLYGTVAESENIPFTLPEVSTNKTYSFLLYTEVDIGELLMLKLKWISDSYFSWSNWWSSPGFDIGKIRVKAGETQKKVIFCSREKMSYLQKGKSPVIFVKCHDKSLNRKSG
Procedure, shortened: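 N-terminal GPIHBP1 peptide labeled at cysteine with DyLight 488 maleimide, 100 nM, mixed with increasing LPL concentrations in 20 mM phosphate, pH 7.4, 0.15 M NaCl plus 10 IU/ml heparin. Excitation 493 nm, emission 518 nm, with emission polarizer parallel and perpendicular to vertical excitation. Anisotropy change versus LPL concentration fitted to a 1:1 binding model for KD.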

FGF-2: heparin binding protein, ICN Biomedicals
binding to the immobilized N-terminal domain of GPIHBP1 [1]: no binding

heparin
effect on the interaction between LPL and the N-terminal domain of GPIHBP1 (LPL): completely blocked the interaction

antithrombin III
binding to the immobilized N-terminal domain of GPIHBP1 [1]: no binding

protamine
binding to the immobilized N-terminal domain of GPIHBP1 [1]: no binding
